In ChEMBL document CHEMBL1817668, “Synthesis of 6-[¹⁸F]fluoro-PBR28, a novel radiotracer for imaging the TSPO 18 kDa with PET” (Bioorg Med Chem Lett, 2011):
Activity calls are given as the source filed them. The calls are words filed in the database; no cut-off is given here.

Legend:
Striatum [1] = assay: Drug uptake in rat striatum after 1-2 mins post injection; assay type: ADME, tissue-based; conditions: in vivo
Striatum [2] = assay: Drug uptake in AMPA lesioned rat striatum after 1-2 mins post injection; assay type: ADME, tissue-based; conditions: in vivo
Rattus norvegicus [3] = species on record: Rattus norvegicus; assay: Ex vivo binding affinity to TSPO in AMPA lesioned rat assessed as increase in ipsi to contralateral ratio by auto radiography; assay type: functional, organism-based
C6 = assay: Induction of pregnenolone synthesis in rat C6 cells at 40 uM after 2 hrs by ELISA relative to control; assay type: functional
Outline: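 Rat C6 glioma cells were exposed to ligand at 40 μM. Released pregnenolone was measured by competitive ELISA and expressed as % above control. Mean ± SEM of at least three independent experiments.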

Translocator protein [4] = target: Translocator protein (Homo sapiens, UniProt P30536); assay: Displacement of [3H]PK11195 from TSPO in human HEK293 mitochondrial fraction
Sequence of Translocator protein (Homo sapiens, UniProt P30536) (P30536 whole entry): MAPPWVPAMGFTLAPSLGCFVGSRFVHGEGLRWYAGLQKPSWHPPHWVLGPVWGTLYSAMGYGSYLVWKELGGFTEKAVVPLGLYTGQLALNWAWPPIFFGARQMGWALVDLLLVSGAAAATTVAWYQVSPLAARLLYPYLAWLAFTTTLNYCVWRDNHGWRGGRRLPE

Translocator protein [5] = target: T1, Translocator protein (Rattus norvegicus, UniProt P16257); assay: Displacement of [3H]PK11195 from TSPO in rat heart membrane homogenate; assay type: cell membranes
T1 sequence (P16257 whole entry, looked up): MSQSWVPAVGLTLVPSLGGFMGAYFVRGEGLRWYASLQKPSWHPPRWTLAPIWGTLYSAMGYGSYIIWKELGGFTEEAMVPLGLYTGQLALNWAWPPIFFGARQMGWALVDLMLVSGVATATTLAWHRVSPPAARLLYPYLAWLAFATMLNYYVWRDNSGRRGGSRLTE

Rattus norvegicus [6] = species on record: Rattus norvegicus; assay: Displacement of [3H]Flunitrazepam from CBR in rat cerebral cortex at 0.1 uM; assay type: tissue-based
Outline: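 Competition binding against [3H]flunitrazepam, a reference central benzodiazepine receptor ligand, in a rat cerebral cortex homogenate screen. […]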

Translocator protein [7] = target: T1, Translocator protein; assay: Displacement of [3H]PK11195 from TSPO in rat kidney mitochondrial fraction; assay type: tissue-based
[8] = Octanol-buffer partition coefficient, log D of the compound at pH 7.4 by shake flask method; assay type: physicochemical
Outline: (§1)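 Shake-flask partition of the [18F]-labelled radioligand. Log D7.4 was measured between n-octanol and buffer pH 7.4, and log P between n-octanol and water.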

Brain = assay: Ratio of drug uptake in ipsi to contralateral side of AMPA lesioned rat brain after 60 mins post injection; assay type: ADME, tissue-based; conditions: in vivo, 1 h
Outline: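 MicroPET imaging of rats with AMPA-induced brain lesions after injection of the fluorine-18-labelled radiotracer. Uptake in the lesioned (ipsilateral) striatal area is compared with the corresponding area of the intact contralateral hemisphere at 60 min post-injection. Time-activity curves are followed for lesioned and non-lesioned striatum over the scan.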

[9] = Octanol-water partition coefficient, log P of the compound by shake flask method; assay type: physicochemical; outline: as §1

Row | SMILES | Drug uptake (Striatum [1]) | Drug uptake (Striatum [2]) | Activity (Rattus norvegicus [3]) | Activity (C6) [%] | further results
1 | CCC(C)N([11CH3])C(=O)c1cc2ccccc2c(-c2ccccc2Cl)n1 (configuration not stated) | Active | Active |  |  | 
2 | CCC(C)N(C)C(=O)c1cc2ccccc2c(-c2ccccc2Cl)n1 (configuration not stated) [PK-11195] |  |  | inactive | 37 | 
3 | COc1ccccc1CN(C(C)=O)c1cnc(F)cc1Oc1ccccc1 |  |  | inactive | 16.45 | Ki (Translocator protein [4]): 1.19 nM; Ki (Translocator protein [5]): 0.44 nM; Activity (Rattus norvegicus [3]; tested as the 18F-labelled form): Active; Activity (Rattus norvegicus [6]): < 10%; Ki (Translocator protein [7]): 3.9 nM
4 | CCOC(=O)c1ncn2c1CN(C)C(=O)c1cc(F)ccc1-2 |  |  | Active |  | 
5 | COc1ccccc1CN(C(C)=O)c1cnc([18F])cc1Oc1ccccc1 | Active | Active |  |  | logD [8]: 2.82; Ratio (Brain): 2.2; logP [9]: 2.77
